# Laboratory results from ChEMBL document CHEMBL3585325, “Discovery of (1R,2S)-2-{[(2,4-Dimethylpyrimidin-5-yl)oxy]methyl}-2-(3-fluorophenyl)-N-(5-fluoropyridin-2-yl)cyclopropanecarboxamide (E2006): A Potent and Efficacious Oral Orexin Receptor Antagonist” (J Med Chem, 2015).
# Tests used:
# [1] = Oral bioavailability in C57BL/6NCrlCrlj mouse at 30 mg/kg by LC-MS/MS analysis; assay type: ADME, organism-based; settings: in vivo
# [2] = Plasma protein binding in C57BL/6N mouse at 10 mg/kg, po administered as single dose by equilibrium dialysis method; assay type: ADME, organism-based; settings: read-out: PPB (converted)
# Mus musculus [3] = experiment: Sleep promoting activity in C57BL/6NCrlCrlj mouse assessed as increase in REM sleep at 10 mg/kg, po administered immediately prior to beginning of dark cycle measured during first 3 hrs after drug administration by electroencephalogram/electromyogram analysis (reference value: 0.6 min); assay type: functional
# How it was run: (§1)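 Male C57BL/6NCrlCrlj mice implanted with EEG/EMG electrodes were dosed orally in 10% Cremophor EL, 5% DMSO in saline just before lights-off (ZT12) and recorded from ZT12 to ZT20. Group sizes were n=6 dosed and n=7 vehicle. Stages were scored by software with blinded visual confirmation; cumulative first-3-h times are mean with SEM. Dunnett's test was run after one-way ANOVA.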
# [4] = Plasma clearance in C57BL/6NCrlCrlj mouse at 1 mg/kg, iv by LC-MS/MS analysis; assay type: ADME, organism-based
# How it was run: (§2)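 Male C57BL/6NCrlCrlj mice dosed intravenously at 1 mg/kg in 10% DMSO in water. Blood was taken from the tail vein at set time points and spun to plasma. Concentrations were measured by LC-MS/MS (MRM, positive mode) against a 1/x²-weighted standard curve with internal standard. Parameters came from noncompartmental analysis.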
# CYP3A [5] = target: T1, CYP3A (Homo sapiens, UniProt P08684+P20815+P24462+Q9HB55); experiment: Time dependent inhibition of CYP3A in human liver microsomes assessed as enzyme activity using midazolam as substrate at 10 uM incubated for 30 mins prior to substrate addition for 10 mins by LC-MS/MS analysis; assay type: ADME; design: scale not given: the % may be the effect or the level left; settings: probe midazolam, read-out: Activity
# How it was run: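 Test compound at 10 μM preincubated 30 min at 37 °C with human liver microsomes (0.2 mg/mL), with or without an NADPH-generating system. Mixture then diluted 10-fold into a marker-substrate cocktail plus NADPH system and incubated 10 min at 37 °C. Midazolam served as the CYP3A probe. Metabolites measured by LC−MS/MS. Result is the residual activity with NADPH relative to without, as % of control.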
# [6] = Plasma concentration in C57BL/6NCrlCrlj mouse at 10 mg/kg, po administered as single dose measured after 1 hr by LC-MS/MS analysis; assay type: ADME, organism-based
# How it was run: (§3)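 Male C57BL/6NCrlCrlj mice given a single 10 mg/kg oral dose as a suspension in 0.5% aqueous methylcellulose. At 1 or 3 h, under pentobarbital anesthesia, CSF was taken from the cisterna magna and then blood from the abdominal aorta (spun to plasma). Samples were acetonitrile-precipitated with deuterated internal standard and run by LC-MS/MS. Values are mean with SEM.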
# [7] = Cmax in C57BL/6NCrlCrlj mouse at 10 mg/kg, po by LC-MS/MS analysis; assay type: ADME, organism-based; design: dose 10 mg/kg, route oral; settings: in vivo
# How it was run: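 Male C57BL/6NCrlCrlj mice dosed orally at 10 mg/kg in 10% Cremophor EL, 5% DMSO in saline. Tail-vein blood was taken at set time points and spun to plasma. Quantified by LC-MS/MS (MRM, positive mode) with internal standard and a 1/x²-weighted calibration. Parameters came from noncompartmental analysis.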
# [8] = target: T2, Orexin/Hypocretin receptor type 1 (Homo sapiens, UniProt O43613); experiment: Binding affinity to human OX1R expressed in HEK-293 cells assessed as inhibition of orexin A-induced calcium accumulation by FLIPR assay; assay type: cell-based, HEK293
# T2 sequence (O43613 whole entry): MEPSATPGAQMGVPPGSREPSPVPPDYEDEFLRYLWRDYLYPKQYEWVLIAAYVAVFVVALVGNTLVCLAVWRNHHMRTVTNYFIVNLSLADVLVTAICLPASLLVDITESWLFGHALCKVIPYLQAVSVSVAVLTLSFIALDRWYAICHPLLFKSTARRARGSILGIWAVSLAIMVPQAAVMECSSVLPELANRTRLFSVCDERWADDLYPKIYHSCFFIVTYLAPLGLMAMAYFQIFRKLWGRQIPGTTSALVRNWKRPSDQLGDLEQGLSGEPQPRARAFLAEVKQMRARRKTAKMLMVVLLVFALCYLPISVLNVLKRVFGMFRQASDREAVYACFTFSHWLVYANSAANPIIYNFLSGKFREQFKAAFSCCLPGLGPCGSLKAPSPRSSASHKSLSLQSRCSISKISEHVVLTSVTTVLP
# How it was run: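 HEK-293 cells expressing human OX1R, seeded at 16000 cells/well and grown overnight at 37 °C, then loaded with Calcium 4 dye in HEPES buffer with 0.1% BSA (1 h at 37 °C, 15 min at RT). Compound was equilibrated 30 min at RT before orexin-A was added. Fluorescence read at ex 480/em 540 nm on FDSS6000; response taken as peak/baseline ratio. Orexin-A EC50 was determined in each experiment.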
# Cytochrome P450 2C9 = Cytochrome P450 2C9 (Homo sapiens, UniProt P11712); experiment: Inhibition of CYP2C9 in human liver microsomes using tolbutamide as susbtrate incubated for 30 mins prior to substrate addition for 10 mins by LC-MS/MS analysis; assay type: ADME
# Sequence of Cytochrome P450 2C9 (P11712 whole entry): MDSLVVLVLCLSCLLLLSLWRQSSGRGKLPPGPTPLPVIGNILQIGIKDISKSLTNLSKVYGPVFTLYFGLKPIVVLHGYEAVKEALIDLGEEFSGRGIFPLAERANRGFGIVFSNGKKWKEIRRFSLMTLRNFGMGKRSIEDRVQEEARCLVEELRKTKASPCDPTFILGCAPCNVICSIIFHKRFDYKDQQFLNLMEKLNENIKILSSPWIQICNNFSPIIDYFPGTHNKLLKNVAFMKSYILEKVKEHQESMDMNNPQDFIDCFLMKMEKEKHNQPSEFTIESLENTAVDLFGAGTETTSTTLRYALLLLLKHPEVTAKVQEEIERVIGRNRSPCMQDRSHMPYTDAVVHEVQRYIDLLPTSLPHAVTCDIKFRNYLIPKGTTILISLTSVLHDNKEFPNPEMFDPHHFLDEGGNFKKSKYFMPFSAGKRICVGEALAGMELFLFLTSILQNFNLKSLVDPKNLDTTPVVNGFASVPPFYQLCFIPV
# [9] = Cmax in C57BL/6NCrlCrlj mouse at 30 mg/kg, po by LC-MS/MS analysis; assay type: ADME, organism-based; design: dose 30 mg/kg, route oral; settings: in vivo
# [10] = Half life in C57BL/6NCrlCrlj mouse at 1 mg/kg, iv by LC-MS/MS analysis; assay type: ADME, organism-based; settings: in vivo; how it was run: as §2
# Mus musculus [11] = experiment: Sleep promoting activity in C57BL/6NCrlCrlj mouse assessed as increase in REM sleep at 30 mg/kg, po administered immediately prior to beginning of dark cycle measured during first 3 hrs after drug administration by electroencephalogram/electromyogram analysis (reference value: 0.6 min); assay type: functional; how it was run: as §1
# [12] = Drug uptake in C57BL/6NCrlCrlj mouse CSF at 10 mg/kg, po administered as single dose measured after 3 hrs by LC-MS/MS analysis; assay type: ADME, organism-based, Cerebrospinal fluid; settings: read-out: Drug uptake; how it was run: as §3
# CYP3A [13] = target: T1, CYP3A; experiment: Inhibition of CYP3A in human liver microsomes assessed as enzyme activity using midazolam as substrate incubated for 30 mins prior to substrate addition for 10 mins by LC-MS/MS analysis; assay type: ADME; settings: probe midazolam
# How it was run: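 Compound preincubated 30 min at 37 °C with human liver microsomes (0.2 mg/mL), with or without an NADPH-generating system. The mix was diluted 10-fold into a marker-substrate cocktail plus NADPH system and incubated 10 min at 37 °C. Marker metabolites were measured by LC-MS/MS; residual activity with NADPH was expressed relative to without.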
# [14] = target: T2, Orexin/Hypocretin receptor type 1; experiment: Binding affinity to human OX1R by radioligand displacement binding assay
# How it was run: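 Ki values come from single experiments run in triplicate.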
# [15] = Plasma concentration in C57BL/6NCrlCrlj mouse at 10 mg/kg, po administered as single dose measured after 3 hrs by LC-MS/MS analysis; assay type: ADME, organism-based; how it was run: as §3
compound,measurement,setting,value
Cc1ncc(OC[C@@]2(c3cccc(F)c3)C[C@H]2C(=O)Nc2ccc(F)cn2)c(C)n1 [LEMBOREXANT],bioavailability,[1],13.4%
same,fraction unbound,[2],0.148
same,Time,Mus musculus [3],3.6 min
same,clearance,[4],17.7 mL/min/kg
same,"activity at 10 min, 10 µM",CYP3A [5],76%
same,concentration at 1 h,[6],633 nM
same,Cmax,[7],488 ng/mL
same,Ki,[8],5.7 nM
same,IC50,Cytochrome P450 2C9,> 20000 nM
same,Cmax,[9],961 ng/mL
same,half-life,[10],2.16 h
same,Time,Mus musculus [11],9.3 min
same,concentration at 3 h,[12],7.6 nM
same,IC50 at 30 min,CYP3A [13],> 20000 nM
same,Ki,[14],6 nM
same,concentration at 3 h,[15],158 nM
